Experimental data as given in ChEMBL document CHEMBL1137258 (J Med Chem, 2006).

How the values were obtained:
RKO [1] = test: Cytotoxicity against cell cycle arrested RKOp27 cells after 72 hrs by alamar blue assay; assay type: functional, cell-based; conditions: Homo sapiens
Method in brief: (§1)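 Human colon carcinoma RKOp27 line carrying ponasterone-A-inducible p27kip1. Induction gives G1-arrested cells, and uninduced cells stay proliferating. Viability was read as metabolic activity by Alamar Blue. IC50 values are the mean ± SD of two independent experiments, each with quadruplicate samples per concentration.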

RKO [2] = test: Cytotoxicity against proliferating RKOp27 cells after 72 hrs by Alamar Blue assay; assay type: functional, cell-based; conditions: Homo sapiens; method in brief: as §1
Tubulin = Tubulin (Bos taurus, UniProt Q6B856+Q862L2+Q862F3); test: Inhibition of MAP containing bovine brain tubulin polymerization; assay type: functional
Tubulin (Bos taurus) = test: Inhibition of [3H]colchicine binding to beta tubulin
RKO [3] = test: Cytotoxicity against RKOp27 cells at 30 uM after 72 hrs by alamar blue assay; assay type: functional, cell-based; conditions: Homo sapiens

| Structure (SMILES) | IC50 (RKO [1]) [µM] | IC50 (RKO [2]) [µM] | IC50 (Tubulin) [µM] | IC50 (Tubulin (Bos taurus)) [µM] | Activity (RKO [3]) |
| --- | --- | --- | --- | --- | --- |
| Cc1ccc(Nc2nc(-n3ccnc3C)cs2)cc1 | > 100 | 0.45 | 3 | 0.75 | – |
| Cc1nccn1-c1csc(Nc2ccc(S(N)(=O)=O)cc2)n1 | > 100 | 49 | – | – | – |
| c1ccc(Nc2nc(-n3cnc4ccccc43)cs2)cc1 | > 100 | > 100 | – | – | – |
| Cc1nccn1-c1csc(Nc2ccc(Br)cc2)n1 | > 100 | 30 | – | – | Not toxic |
| Cc1nc2ccccc2n1-c1csc(Nc2ccc(S(N)(=O)=O)cc2)n1 | 95 | 45 | – | – | – |
| Cc1nc2ccccc2n1-c1csc(Nc2cccc(Br)c2)n1 | 85 | 36 | – | – | – |
| Cc1ccc(Nc2nc(-n3cc(C)nc3C)cs2)cc1 | > 100 | 0.2 | – | 6.25 | – |
| COc1ccc(Nc2nc(-n3c(C)nc4ccccc43)cs2)cc1 | 52.5 | 0.025 | 1.25 | 0.75 | – |
| COc1ccc(Nc2nc(-n3ccnc3)cs2)cc1 | > 100 | > 100 | – | – | – |
| c1ccc(Nc2nc(-n3ccnc3)cs2)cc1 | > 100 | > 100 | – | – | – |
| COc1cccc(Nc2nc(-n3cc(C)nc3C)cs2)c1 | 60 | 22.5 | – | – | – |
| COc1ccc(Nc2nc(-n3ccnc3C)cs2)cc1 | > 100 | 1.6 | – | 8 | – |
| COc1cc([C@@H]2c3cc4c(cc3[C@H](O)[C@H]3COC(=O)[C@H]23)OCO4)cc(OC)c1OC [PODOFILOX] | > 0.5 | 0.029 | – | – | – |
| Cc1nccn1-c1csc(Nc2ccccc2)n1 | > 100 | 32.5 | – | – | – |
| Cc1nc2ccccc2n1-c1csc(Nc2ccc(Br)cc2)n1 | 60 | 0.09 | 1.2 | 1.25 | – |
| COc1cccc(Nc2nc(-n3ccnc3C)cs2)c1 | > 100 | 22.5 | – | – | – |
| Cc1cn(-c2csc(Nc3ccc(Br)cc3)n2)c(C)n1 | 45 | 0.4 | – | 4 | – |
| COc1ccc(Nc2nc(-n3cnc4ccccc43)cs2)cc1 | > 100 | > 100 | – | – | – |
| Cc1nc2ccccc2n1-c1csc(Nc2ccccc2)n1 | 50 | 40 | – | – | – |
| Cc1nc(C)c(-c2csc(Nc3ccc(Br)cc3)n2)s1 | 30 | 0.7 | – | 1 | – |
| COc1cccc(Nc2nc(-n3c(C)nc4ccccc43)cs2)c1 | 60 | 40 | – | – | – |
| COc1cc2c(c(OC)c1OC)-c1ccc(OC)c(=O)cc1[C@@H](NC(C)=O)CC2 [COLCHICINE] | > 5 | 0.016 | – | – | – |
| Brc1ccc(Nc2nc(-n3cnc4ccccc43)cs2)cc1 | > 100 | > 100 | – | 100 | – |
| Cc1nccn1-c1csc(Nc2cccc(Br)c2)n1 | > 100 | > 100 | – | – | – |
| COc1ccc(Nc2nc(-n3cc(C)nc3C)cs2)cc1 | > 100 | 0.25 | – | 7.5 | – |
| Cc1cn(-c2csc(Nc3cccc(Br)c3)n2)c(C)n1 | > 100 | > 100 | – | – | – |
